# Screening results as filed in PubChem BioAssay.
# An excerpt weighted towards active compounds, which were near 4.7% of everything screened.
# MC4R antagonist: blocks human MC4R cAMP signaling; inhibition, % at 6.5 µM; actives 0.48% (n = 360,000); P32245; MC4R-expressing cells, MTII-stimulated cAMP, LANCE TR-FRET; AID 540295;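 active = inhibition above its plate's cutoff, the mean of tested wells on that plate plus 3 SD, cut at about 29% in these data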;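 note: 0% = Melanotan II alone and 100% = Melanotan II plus saturating MCL0020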
# Target sequence (P32245 whole entry, looked up): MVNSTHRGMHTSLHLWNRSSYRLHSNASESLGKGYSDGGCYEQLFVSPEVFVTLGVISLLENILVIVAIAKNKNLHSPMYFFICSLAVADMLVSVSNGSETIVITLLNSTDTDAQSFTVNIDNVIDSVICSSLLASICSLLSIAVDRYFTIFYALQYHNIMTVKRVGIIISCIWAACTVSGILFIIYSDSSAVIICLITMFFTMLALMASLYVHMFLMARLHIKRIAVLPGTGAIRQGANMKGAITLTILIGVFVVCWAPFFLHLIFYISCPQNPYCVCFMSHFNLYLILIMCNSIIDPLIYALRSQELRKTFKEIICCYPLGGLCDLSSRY
#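 Assay system: U2OS cells stably expressing human melanocortin 4 receptor (MC4R) / Dosing: 6.5 µM / Timing: compound 30 min, challenge 1 h, detection 1 h / Measured by: Eu-cAMP/anti-cAMP TR-FRET, emission 671 nm / Replicates: singlicate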
# AHR act: activates the human aryl hydrocarbon receptor | P35869 | AHR-responsive luciferase reporter cells, luminescence | activation, % at 5 µM | actives 2.5% (n = 320,000) | AID 2796; in the data active = activation above about 47%;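 note: 0% = vehicle wells and 100% = reference agonist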
# m5-HT2A agonist: activates the mouse 5-HT2A serotonin receptor | P35363 | CHO-K1 mHTR2A beta-arrestin complementation, luminescence; percent of 30 µM serotonin response | activation, % at 7.6 µM | actives 0.66% (n = 360,000) | AID 624169;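 active = activation above a run cutoff, the mean activation of all tested compounds plus 3 SD, cut at about 14% in these data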;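 note: 0% = plate median of compound wells and 100% = 30 µM serotonin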
# GAA850 FXN act: increases GAA850 frataxin promoter reporter activity. HEK293 lucGAA850 FXN promoter luciferase reporter, 24 h; percent of 10 µM SAHA response. activation, % at 6 µM. actives 0.56% (n = 360,000);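 active = activation above the average of all compounds screened plus 3 SD, cutoff fixed separately per campaign, cut at about 7.5% in these data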;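 note: 0% = DMSO wells and 100% = 10 µM SAHA wells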
# MC4R barr agon: activates human MC4R beta-arrestin recruitment | activation, % at 8.9 µM | U2OS MC4R beta-arrestin complementation, luminescence; percent of melanotan II response, DMSO zero | P32245 | actives 0.98% (n = 360,000);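 active = activation above a per-plate cutoff, the mean activation of sample wells on that plate plus 3 SD, cut at about 8% in these data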
# U2OS cAMP counter: counter-screen for MC4R antagonists: nonselective cAMP signaling inhibitors; actives 26% (n = 1,600); shares compounds with MC4R antagonist; inhibition, % at 6.5 µM; parental U2OS, forskolin cAMP, LANCE TR-FRET; AID 602193;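 active = mean inhibition over triplicates above the low-control well mean plus 3 SD, set per campaign, cut at about 13% in these data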;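 note: signal is single emission at 671 nm which falls as cellular cAMP rises; 0% = forskolin-stimulated wells and 100% = buffer without forskolin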
# MC4R cAMP antag: human MC4R cAMP antagonism confirmation. shares compounds with MC4R antagonist. MC4R-expressing cells, MTII-stimulated cAMP, TR-FRET. inhibition, % at 6.5 µM. actives 27% (n = 1,600). AID 602195; in the data active = inhibition above about 29%;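 note: 0% = agonist stimulated wells alone and 100% = agonist stimulated wells plus saturating reference antagonist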
# Numbers without * were called inactive; . = not tested or not shown.
SMILES,MC4R antagonist,AHR act,m5-HT2A agonist,GAA850 FXN act,MC4R barr agon,U2OS cAMP counter,MC4R cAMP antag
Cc1cccc(N2C(=O)C(O)=C(C(=O)c3cccs3)C2c2ccccc2)n1 (stereo not given),29.9*,0.1,1.8,0.4,-0.9,6.0,16.6
O=C(Nc1cccc(NC(=O)c2ccc(Br)o2)c1)c1ccccc1,34.4*,.,-3.6,-1.9,-0.8,1.4,5.0
CCC(Sc1nc2ccsc2c(=O)n1Cc1ccc(C(=O)O)cc1)C(=O)Nc1cc(Cl)ccc1C (stereo not given),36.7*,.,-5.0,-0.5,-1.7,0.7,2.5
O=C(O)c1ccc2c(c1)SC1=NS(=O)(=O)CCN12,28.9*,0.4,-2.3,-0.2,0.8,20.3*,2.5
CCOC(=O)c1c(NC(=O)COc2cccc3c2CCN(C)C3=O)sc2c1CCC2,29.8*,39.4,0.1,-0.6,8.7*,9.2,51.5*
Cc1ccnn1CCC(=O)N1CCCC(CCC(=O)NCc2ccccc2F)C1 (stereo not given),29.2*,0.3,3.5,-0.7,0.6,-0.2,3.3
O=C(NCCCO)C(=O)NCc1ccccn1,30.0*,0.3,-6.2,-1.9,0.9,2.1,8.4
Cc1cc(NS(=O)(=O)c2ccc(NC(=O)c3oc4ccccc4c3C)cc2)no1,29.0*,13.5,-1.2,1.4,0.7,-0.3,-2.2
O=C(c1ccc(Cl)c(S(=O)(=O)N2CCOCC2)c1)N1CCc2ccccc2C1,8.0,2.4,-3.9,1.9,0.8,.,.
CN(C)c1ccc(S(=O)(=O)NCC(=O)OCC(=O)Nc2cc(Cl)cc(Cl)c2)cc1[N+](=O)[O-],30.6*,2.8,-4.9,0.5,4.2,18.8*,30.4*
CCCCNC(=O)c1nc(C2CCN(S(=O)(=O)c3ccc(C(F)(F)F)cc3)CC2)oc1-c1ccccc1,.,.,1.0,.,.,.,.
CC(=O)Nc1ccc2nc(NC(=O)C(Cl)(Cl)Cl)sc2c1,29.1*,18.2,-1.4,2.8,0.1,-3.9,-18.5
CCCNC(=O)C1(C)CCN(Cc2ccc(C)c3ccccc23)C1 (stereo not given),9.5,.,-9.7,-1.0,-2.2,.,.
CCC(=O)N[C@@H]1C=C[C@@H](CC(=O)NCc2ccccc2F)O[C@@H]1CO,.,.,7.2,.,.,.,.
COC(=O)c1cc([N+](=O)[O-])c(-n2ccnc2)c([N+](=O)[O-])c1,30.6*,3.7,-0.8,-0.7,-0.3,-3.3,-0.3
CCc1ccc(C(C(=O)NCc2ccc(F)cc2)N(C(=O)c2csnn2)C2CC2)cc1 (stereo not given),28.8*,1.0,4.6,-1.6,2.5,3.4,2.6
Cc1ccc(/C=N\NC(=O)Cc2cccn2C)o1,14.1,3.0,0.4,1.2,-0.7,.,.
CCOc1ccc2nc(SCC(=O)N3CCCCCC3)c(C#N)cc2c1,10.5,12.9,3.1,-0.4,-0.2,.,.
CCOC(=O)C1CCCN(C(=O)C2(c3ccc(Cl)cc3)CCCC2)CC1 (stereo not given),-0.8,.,2.2,-0.4,1.8,.,.
COc1ccc(S(=O)(=O)Nc2ccccc2)cc1,-0.3,1.2,-1.6,-0.3,0.0,.,.
COc1ccc(F)cc1-c1cc(C(=O)NC2CCCCC2)[nH]n1,12.3,.,-3.4,0.7,0.8,.,.
CCN(CC)C(=O)c1cccc(NC(=O)CCc2nc3sc4c(c3c(=O)[nH]2)CCCC4)c1,4.4,.,-9.3,-0.8,-2.7,.,.
COCCCC1CCN(Cc2nc(Cc3ccccc3Cl)no2)CC1,5.0,-3.0,1.7,1.0,-2.4,.,.
O=C(Nc1cccc(S(=O)(=O)NC2=NCCC2)c1)c1cn(-c2ccccc2)nc1-c1ccc(F)cc1,29.4*,12.9,-7.3,1.8,-3.2,3.7,11.4
Cc1ccc(-c2cc(-c3ccccc3)nc(Cl)n2)cc1,-5.0,46.8,8.2,2.1,4.3,.,.
SMILES,MC4R antagonist,AHR act,m5-HT2A agonist,GAA850 FXN act,MC4R barr agon,U2OS cAMP counter,MC4R cAMP antag
O=C(Nc1ccc(Cl)c(Cl)c1)Nc1cc(S(=O)(=O)N2CCOCC2)ccc1N1CCCC1,4.5,2.2,-8.6,1.4,-2.6,.,.
COc1cccc(OCCn2cc(/C=N/NC(=O)c3ccncc3)c3ccccc32)c1,-13.1,20.3,-5.5,0.7,-0.2,.,.
CC[C@H](C)[C@H]1O[C@]2(CC[C@@H]1C)C[C@@H]1C[C@@H](CC=C(C)[C@@H](O[C@H]3C[C@H](OC)[C@@H](O[C@H]4C[C@H](OC)[C@@H](O)[C@H](C)O4)[C@H](C)O3)[C@@H](C)C=CC=C3CO[C@@H]4[C@H](O)C(C)=C[C@@H](C(=O)O1)[C@]34O)O2,4.4,-2.0,-11.3,-2.4,1.5,.,.
Cc1ccc(CN2CC(C(=O)N3CCN(c4ccccc4Cl)CC3)CC2=O)cc1 (stereo not given),0.3,-0.7,-4.3,0.7,-1.8,.,.
Cc1ccc(C)c(NC(=O)CSc2nc(=O)n(CCN3CCOCC3)c3c2CCCC3)c1,11.2,-0.1,-6.2,0.1,-1.3,.,.
O=C(CSc1ccccn1)N1CCOCC1,29.4*,3.0,-0.3,0.1,1.0,0.1,-3.3
CC(C)(C)C1CCc2c(sc(NC(=O)C3CC=CCC3C(=O)O)c2C#N)C1 (stereo not given),28.8*,-1.5,5.2,2.5,-0.9,3.8,11.1
CS(=O)(=O)Cc1cccc(C(=O)NC2CCSc3ccccc32)c1 (stereo not given),32.5*,-0.2,-9.8,-0.9,0.8,4.6,-1.5
NC(CO)c1csc(Nc2ccc(C(F)(F)F)cn2)n1 (stereo not given),0.3,.,-1.5,-0.5,-1.9,.,.
O=C(Nc1ccccc1-c1ccccc1)c1ccc(Cl)c([N+](=O)[O-])c1,55.7*,1.3,3.3,1.4,0.0,30.9*,74.3*
COCCCNC(=O)c1c(N)n(/N=C/c2cccs2)c2nc3ccccc3nc12,4.0,9.2,0.8,0.5,3.3,.,.
COc1ccccc1-n1c(SCC(=O)Nc2ccc(C)cc2)nc(O)cc1=O,23.2,-1.9,-0.9,0.5,-2.4,.,.
Cc1ccc(-c2nn(-c3ccccc3)cc2C(=O)Nc2ccc(C(=O)O)cc2)cc1,33.1*,1.4,-2.8,2.4,0.5,1.8,-5.2
COc1ccc(Nc2ncnc3c2c(C)c(C)n3CCCN(C)C)cc1,8.1,0.3,1.3,-3.4,2.1,.,.
CC(C)(C)c1ccc(OCCSc2nc3ccccc3n2CC(=O)O)cc1,33.8*,0.3,2.0,-0.1,-0.6,-2.2,-3.8
FC(F)(F)c1cnc(Oc2cccc3ccccc23)c(Cl)c1,29.4*,18.0,3.2,1.5,1.7,-2.0,-5.8
CCN(CC)c1ccc(C2Nc3cccc4cccc(c34)N2)c(O)c1,32.6*,71.2*,4.3,3.5,0.5,3.2,29.1*
Cc1ccc2[nH]c(O)c(N=NC(=O)c3ccc(NS(=O)(=O)c4cccs4)cc3)c2c1,33.9*,17.7,-1.8,2.2,4.0,-3.4,-17.2
COc1cccc(C(=O)O)c1OS(=O)(=O)c1ccc(C)cc1,1.2,.,5.5,-0.3,0.5,.,.
